In ChEMBL document CHEMBL1141391 (J Med Chem, 2007) one finds ED50 and IC50 data, which are given here for eleven molecules.

One experiment has as its target Tubulin (Homo sapiens) (UniProt P68371+Q9H4B7+P0DPH7+P68366+Q13509+Q71U36+P04350+Q3ZCM7+P07437+P68363+Q9BQE3+Q6PEY2+Q13885+Q9BVA1+Q9BUF5). The experiment in a line: Induction of GTP-tubulin polymerization. The experiment is classed as protein-complex assay. The method in brief: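 ED50 for induction of tubulin assembly, read by light scattering at 350 nm or by fluorescence in a 96-well format. GTP-tubulin was used unless otherwise stated. Some samples were run with GDP-tubulin and normalized to the GTP-tubulin scale. Some values are single determinations.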

For another experiment, the system named is PC-3. In words: Cytotoxicity against PC3 cell line by MTT assay. The format is cell-based. The note with it: Homo sapiens.
The next experiment concerns A2780. In words: Cytotoxicity against A2780 cell line. The format is cell-based. The note with it: Homo sapiens.

In turn, `C=CCOc1ccccc1[C@H](NC(=O)c1ccccc1)[C@@H](O)C(=O)O[C@H]1C[C@@]2(O)[C@@H](OC(=O)c3ccccc3)[C@@H]3[C@]4(OC(=O)C=C)CO[C@@H]4C[C@H](O)[C@@]3(C)C(=O)[C@H](OC(C)=O)C(=C1C)C2(C)C` had an ED50 on Tubulin (Homo sapiens) of 1200 nM. The concentration for half-maximal inhibition (IC50) in the experiment with PC-3 worked out at 2800 nM; in the experiment on A2780, 17800 nM.
At Tubulin (Homo sapiens), `CC(=O)O[C@H]1C(=O)[C@@]2(C)[C@@H]3[C@H](OC(=O)c4ccccc4)[C@]4(O)C[C@H](OC(=O)[C@H](O)[C@@H](NC(=O)c5ccccc5)c5ccccc5/C=C/CC(=O)O[C@]35CO[C@@H]5C[C@@H]2O)C(C)=C1C4(C)C` gave an ED50 of 330 nM. The results for the IC50 in the experiment on PC-3 and in the experiment on A2780 were 3.1 nM and 0.5 nM, respectively.
`CC(=O)O[C@H]1C(=O)[C@@]2(C)[C@@H]3[C@H](OC(=O)c4ccccc4)[C@]4(O)C[C@H](OC(=O)[C@H](O)[C@@H](NC(=O)c5ccccc5)c5ccccc5OC/C=C/CCCC(=O)O[C@]35CO[C@@H]5C[C@@H]2O)C(C)=C1C4(C)C`: the ED50 at Tubulin (Homo sapiens) came to 530 nM. The IC50 in the experiment on PC-3 worked out at 90 nM; with A2780, 440 nM.
The molecule `COc1cccc(C(=O)O[C@H]2[C@@H]3[C@]45CO[C@@H]4C[C@H](O)[C@@]3(C)C(=O)[C@H](OC(C)=O)C3=C(C)[C@H](C[C@]2(O)C3(C)C)OC(=O)[C@H](O)[C@@H](NC(=O)c2ccccc2)c2ccccc2CCCC(=O)O5)c1` gave a half-inhibitory concentration (IC50) in the experiment with A2780 of 23.1 nM. That is a double-digit nanomolar value.
At Tubulin (Homo sapiens), `C=CCCOc1ccccc1[C@H](NC(=O)c1ccccc1)[C@@H](O)C(=O)O[C@H]1C[C@@]2(O)[C@@H](OC(=O)c3ccccc3)[C@@H]3[C@]4(OC(=O)C=C)CO[C@@H]4C[C@H](O)[C@@]3(C)C(=O)[C@H](OC(C)=O)C(=C1C)C2(C)C` gave an ED50 of 2700 nM. Besides, the IC50 was more than 13200 nM with PC-3 and 19800 nM with A2780.
Molecule `CC(=O)O[C@H]1C(=O)[C@@]2(C)[C@@H]3[C@H](OC(=O)c4ccccc4)[C@]4(O)C[C@H](OC(=O)[C@H](O)[C@@H](NC(=O)OC(C)(C)C)c5ccccc5CCCC(=O)O[C@]35CO[C@@H]5C[C@@H]2O)C(C)=C1C4(C)C` had an ED50 at Tubulin (Homo sapiens) of 180 nM. In addition, the IC50 was determined as 1.5 nM in the experiment with PC-3 and 0.65 nM with A2780.
In turn, `C=CCc1ccccc1[C@H](NC(=O)c1ccccc1)[C@@H](O)C(=O)O[C@H]1C[C@@]2(O)[C@@H](OC(=O)c3ccccc3)[C@@H]3[C@]4(OC(=O)C=C)CO[C@@H]4C[C@H](O)[C@@]3(C)C(=O)[C@H](OC(C)=O)C(=C1C)C2(C)C` gave an ED50 at Tubulin (Homo sapiens) of 1400 nM. For the same molecule, the IC50 with PC-3 was 550 nM; with A2780 it was 1300 nM.
Molecule `CC(=O)O[C@H]1C(=O)[C@@]2(C)[C@@H]3[C@H](OC(=O)c4ccccc4)[C@]4(O)C[C@H](OC(=O)[C@H](O)[C@@H](NC(=O)c5ccccc5)c5ccccc5OCCCCC(=O)O[C@]35CO[C@@H]5C[C@@H]2O)C(C)=C1C4(C)C` came in with an ED50 at Tubulin (Homo sapiens) of 230 nM. Further, the figures for the IC50 in the experiment on PC-3 and with A2780 were 13 nM and 28 nM, respectively.
For the molecule `C=CCCC(=O)O[C@@]12CO[C@@H]1C[C@H](O)[C@@]1(C)C(=O)[C@H](OC(C)=O)C3=C(C)[C@@H](OC(=O)[C@H](O)[C@@H](NC(=O)c4ccccc4)c4cccc(OCC=C)c4)C[C@@](O)([C@@H](OC(=O)c4ccccc4)[C@H]21)C3(C)C`, the ED50 at Tubulin (Homo sapiens) came out at 1800 nM. Also, the figures for the concentration for half-maximal inhibition (IC50) in the experiment with PC-3 and in the experiment with A2780 were 2600 nM and 2520 nM, respectively.
The molecule `CC(=O)O[C@H]1C(=O)[C@@]2(C)[C@@H]3[C@H](OC(=O)c4ccccc4)[C@]4(O)C[C@H](OC(=O)[C@H](O)[C@@H](NC(=O)c5ccccc5)c5ccccc5OCCCCCCC(=O)O[C@]35CO[C@@H]5C[C@@H]2O)C(C)=C1C4(C)C` registered an ED50 on Tubulin (Homo sapiens) of 850 nM. The results for the IC50 in the experiment on PC-3 and in the experiment with A2780 were 390 nM and 2000 nM, respectively.
In the case of `CC(=O)O[C@H]1C(=O)[C@@]2(C)[C@@H]3[C@H](OC(=O)c4ccccc4)[C@]4(O)C[C@H](OC(=O)[C@H](O)[C@@H](NC(=O)c5ccccc5)c5ccccc5OC/C=C/CCC(=O)O[C@]35CO[C@@H]5C[C@@H]2O)C(C)=C1C4(C)C`, the ED50 on Tubulin (Homo sapiens) was found to be 900 nM. The concentration for half-maximal inhibition (IC50) in the experiment on PC-3 worked out at 55 nM; with A2780, 830 nM.
